Measurements from publication PMC6126370 (Investigational new drugs, 2017).
Blank lines part the entries; values can stand above or below the molecule they belong to.

Legend:
[1] = system: human liver microsomal fractions; assay: In vitro metabolism in liver microsomes or S9 fractions; type: in vitro ADME
In short: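 Test compound at 1 and 10 μM was incubated with human liver microsomes or S9 fraction (0.5 mg protein/mL) with 1 mM NADPH and 3.3 mM […] in 100 mM phosphate, pH 7.4, at 37 °C with shaking. For O-methylation, 0.1 mM S-adenosyl methionine was added. Aliquots were processed like plasma and analysed by LC/MS.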

[2] = system: refractory solid tumors; assay: Clinical response by RECIST 1.1; type: in vivo, human
In short: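 Adults (≥18 y) with solid tumors refractory to or lacking standard therapy received the test compound i.v. over 1 h on days 1 and 8 of 21-day cycles. Doses were 10–470 mg/m2/day, escalated by modified accelerated titration and then 3+3. Response was assessed by RECIST criteria in evaluable patients.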

[3] = system: mouse xenografts of triple negative breast cancer, lymphoma, myeloma, pancreatic, and hepatocellular carcinoma; settings: preclinical mouse xenografts; cited from earlier work
[4] = system: Bcl-6-dependent diffuse large B-cell lymphoma (DLBCL), hepatocellular carcinoma (HCC), and breast cancer cell lines; settings: preclinical studies, through induction of apoptosis; cited from earlier work
[5] = Clinical pharmacokinetics of PU-H71 in plasma and urine; type: in vivo, human; settings: for Urinary excretion: 1-h i.v. infusion
In short: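 Patients with refractory solid tumors received the test compound (10–470 mg/m2) as a 1-h i.v. infusion. Heparinised blood was drawn on cycle 1 day 1 pre-infusion, 30 min after start, 5 min before end, and 1.5–24 h after start. Plasma was stored at −70 °C. Urine was collected every void on day 1. Plasma was acetonitrile-precipitated with deuterated internal standard and run on HPLC/MS against a control-plasma standard curve. Cmax/Tmax were taken by inspection and AUC by trapezoidal rule.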

[6] = system: patients with advanced solid tumors; settings: human, in vivo
[7] = PU-H71 metabolites in patient plasma; type: in vivo, human; settings: aliquot of patient plasma, Fig. 5a
[8] = 14 patients evaluable of 17 enrolled

- most active phase 1 reaction ([1]; forms catechol 501): O-demethylation
- dependency of T1/2 to dose level ([5]; 10 to 470 mg/m^2): no dependency to dose level
- fraction of total AUC (± SD) during the infusion ([5]; all dose levels): 19.6% ± 11.3%
- Urinary excretion ([5]; dose level 1 (10 mg/m^2), day 1, 1 patient): 5.5%
- Urinary excretion ([5]; dose level 4 (60 mg/m^2), day 1, 1 patient): 8.8%
- Urinary excretion ([5]; dose level 5 (80 mg/m^2), day 1, mean ± SD of 2 patients): 6.7 ± 1.3%
- Urinary excretion ([5]; dose level 6 (110 mg/m^2), day 1, mean ± SD of 3 patients): 6.7 ±4.6%
- Urinary excretion ([5]; dose level 7 (150 mg/m^2), day 1, 1 patient): 8.1%
- Urinary excretion ([5]; dose level 8 (200 mg/m^2), day 1, mean ± SD of 2 patients): 6.0 ± 4.2%
- Urinary excretion ([5]; dose level 9 (266 mg/m^2), day 1, 1 patient): 5.4%
- Urinary excretion ([5]; dose level 10 (354 mg/m^2), day 1, mean ± SD of 3 patients): 8.6 ± 4.6%
- Urinary excretion ([5]; dose level 11 (470 mg/m^2), day 1, 1 patient): 5.7%
- Tmax ([5]; human, plasma, intravenous): ≤ 1 h
- half-life ([5]; human, plasma, intravenous): 162 to 1190 min
- half-life ([5]; human, plasma, iv): 504 ± 216 min
- AUC(0-inf) ([5]; human, plasma, iv, 10 mg/m^2): 0.517 µM·h
- AUC(0-t) ([5]; human, plasma, iv, 10 mg/m^2): 0.45 µM·h
- Cmax ([5]; human, plasma, iv, 10 mg/m^2): 0.2 µM
- clearance ([5]; human, plasma, iv, 10 mg/m^2): 17.2 mL/min/kg
- half-life ([5]; human, plasma, iv, 10 mg/m^2): 162 min
- AUC(0-inf) ([5]; human, plasma, iv, 20 mg/m^2): 1.67 µM·h
- AUC(0-t) ([5]; human, plasma, iv, 20 mg/m^2): 1.23 µM·h
- Cmax ([5]; human, plasma, iv, 20 mg/m^2): 0.3 µM
- clearance ([5]; human, plasma, iv, 20 mg/m^2): 10.5 mL/min/kg
- half-life ([5]; human, plasma, iv, 20 mg/m^2): 630 min
- half-life ([5]; human, plasma, iv, 40 mg/m^2): 552 min
- AUC(0-inf) ([5]; human, plasma, iv, 60 mg/m^2): 5.02 µM·h
- AUC(0-t) ([5]; human, plasma, iv, 60 mg/m^2): 4.55 µM·h
- Cmax ([5]; human, plasma, iv, 60 mg/m^2): 1.3 µM
- clearance ([5]; human, plasma, iv, 60 mg/m^2): 10.5 mL/min/kg
- half-life ([5]; human, plasma, iv, 60 mg/m^2): 366 min
- AUC(0-inf) ([5]; human, plasma, iv, 80 mg/m^2): 16.8 µM·h
- AUC(0-t) ([5]; human, plasma, iv, 80 mg/m^2): 15 µM·h
- Cmax ([5]; human, plasma, iv, 80 mg/m^2): 5.7 ± 0.1 µM
- clearance ([5]; human, plasma, iv, 80 mg/m^2): 4.17 mL/min/kg
- half-life ([5]; human, plasma, iv, 80 mg/m^2): 402 ± 6 min
- AUC(0-inf) ([5]; human, plasma, iv, 110 mg/m^2): 22.9 µM·h
- AUC(0-t) ([5]; human, plasma, iv, 110 mg/m^2): 19.8 µM·h
- Cmax ([5]; human, plasma, iv, 110 mg/m^2): 7.3 ± 2.4 µM
- clearance ([5]; human, plasma, iv, 110 mg/m^2): 4.67 mL/min/kg
- half-life ([5]; human, plasma, iv, 110 mg/m^2): 456 ± 12 min
- AUC(0-inf) ([5]; human, plasma, iv, 150 mg/m^2): 29.5 µM·h
- AUC(0-t) ([5]; human, plasma, iv, 150 mg/m^2): 25.6 µM·h
- Cmax ([5]; human, plasma, iv, 150 mg/m^2): 8.7 µM
- clearance ([5]; human, plasma, iv, 150 mg/m^2): 4.5 mL/min/kg
- half-life ([5]; human, plasma, iv, 150 mg/m^2): 432 min
- AUC(0-inf) ([5]; human, plasma, iv, 200 mg/m^2): 41.3 µM·h
- AUC(0-t) ([5]; human, plasma, iv, 200 mg/m^2): 34.8 µM·h
- Cmax ([5]; human, plasma, iv, 200 mg/m^2): 8 ± 4.5 µM
- clearance ([5]; human, plasma, iv, 200 mg/m^2): 4.33 mL/min/kg
- half-life ([5]; human, plasma, iv, 200 mg/m^2): 426 ± 30 min
- AUC(0-inf) ([5]; human, plasma, iv, 266 mg/m^2): 90.8 µM·h
- AUC(0-t) ([5]; human, plasma, iv, 266 mg/m^2): 59.9 µM·h
- Cmax ([5]; human, plasma, iv, 266 mg/m^2): 7.8 µM
- clearance ([5]; human, plasma, iv, 266 mg/m^2): 2.5 mL/min/kg
- half-life ([5]; human, plasma, iv, 266 mg/m^2): 612 min
- AUC(0-inf) ([5]; human, plasma, iv, 354 mg/m^2): 180 µM·h
- AUC(0-t) ([5]; human, plasma, iv, 354 mg/m^2): 114 µM·h
- Cmax ([5]; human, plasma, iv, 354 mg/m^2): 17.3 ± 8.5 µM
- clearance ([5]; human, plasma, iv, 354 mg/m^2): 2.17 mL/min/kg
- half-life ([5]; human, plasma, iv, 354 mg/m^2): 690 ± 438 min
- AUC(0-inf) ([5]; human, plasma, iv, 470 mg/m^2): 203 µM·h
- AUC(0-t) ([5]; human, plasma, iv, 470 mg/m^2): 143 µM·h
- Cmax ([5]; human, plasma, iv, 470 mg/m^2): 33.7 µM
- clearance ([5]; human, plasma, iv, 470 mg/m^2): 2 mL/min/kg
- half-life ([5]; human, plasma, iv, 470 mg/m^2): 648 min
- given dose (± SD) recovered as free drug in urine ([5]; total urine collected in 24 h, average for all dose levels): 6.7 ± 3.0%
SMILES: CC(C)NCCCn1c(Sc2cc3c(cc2I)OCO3)nc2c(N)ncnc21 [PU-H71, 6-amino-8-[(6-iodo-1,3-benzodioxol-5-yl)thio]-N-(1-methylethyl)-9H–purine-9-propanamine]
- phase 1 reactions ([1]; NADPH, 37 °C): S-oxidation, N-dealkylation, de-iodination, and O-demethylation
- progressive disease within the first 2 cycles ([2]; 14 evaluable patients): Eight of the evaluable patients progressed early
- patients with best response of stable disease [2, 8]: 35%
- patients with best response of stable disease for >2 cycles (number) [2, 8]: 6
- growth inhibitory effects in xenografts [3]: potent and lasting growth inhibitory effects
- cytotoxicity [4]: high cytotoxicity
- dose level of first grade ≥ 2 toxicity [6]: DL 6

- peak in representative ion mass tracing [7]: observed
SMILES: NCCCn1c(Sc2cc3c(cc2I)OCO3)nc2c(N)ncnc21 [compound 471, de-isopropyl PU-H71]
